Several values for one entry are separate records, joined by “and”; a condition that tells them apart may be missing. Identical values can stand only once.
Tests used:
Assay type in all cases: cell-based
Interleukin-5 = target: T1, Interleukin-5 (Mus musculus, UniProt P04401); assay: Inhibition of interleukin-5 in mouse Y16 cells
T1 sequence (P04401 whole entry): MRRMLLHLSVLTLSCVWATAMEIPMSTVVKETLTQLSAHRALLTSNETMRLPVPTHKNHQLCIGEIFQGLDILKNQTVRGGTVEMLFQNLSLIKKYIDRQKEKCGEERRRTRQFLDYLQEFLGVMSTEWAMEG
Summary of the method: (§1)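 IL-5-dependent mouse pro-B Y16 cells were incubated with 3 units/mL mIL-5 for 48 h, with or without test sample. Cell metabolism was then read with the tetrazolium salt WST-1 as an index of proliferation.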

[1] = target: T2, Interleukin-5 (Mus musculus) (UniProt P04401); assay: Inhibition of interleukin-5 in mouse Y16 cells at 30 uM; summary of the method: as §1
T2 sequence (whole entry): T1 sequence (P04401 whole entry)

[2] = target: T2, Interleukin-5 (Mus musculus); assay: Inhibition of interleukin-5 in mouse Y16 cells at 50 uM; summary of the method: as §1

IC50 (Interleukin-5)	inhibition [1] [%]	inhibition [2] [%]	SMILES
> 50 µM	30		O=c1c(CNC(CCO)c2ccccc2)coc2cccc(OCC3CCCCC3)c12 (centres undefined)
> 50 µM	15		O=c1c(CNCCCO)coc2cccc(OCC3CCCCC3)c12
> 50 µM	31		COc1ccc(NCc2coc3cccc(OCC4CCCCC4)c3c2=O)cc1
> 50 µM	32		O=c1c(CNCc2ccccc2)coc2cccc(OCC3CCCCC3)c12
25.7 µM	72		O=c1c(CNC(CO)Cc2ccccc2)coc2cccc(OCC3CCCCC3)c12 (centres undefined)
28.5 µM	50		O=c1c(CNCc2ccc(O)cc2)coc2cccc(OCC3CCCCC3)c12
> 50 µM	13		O=c1c(CNCCO)coc2cccc(OCC3CCCCC3)c12
> 50 µM	14		O=c1c(CNc2ccccc2)coc2cccc(OCC3CCCCC3)c12
17.3 µM	93		O=c1c(CNC(CO)CC2CCCCC2)coc2cccc(OCC3CCCCC3)c12 (centres undefined)
> 50 µM	20		O=c1c(CNCCCCCO)coc2cccc(OCC3CCCCC3)c12

Second part, the compound before the results:

SMILES	IC50 (Interleukin-5)	inhibition [1] [%]	inhibition [2] [%]
O=c1c(CNc2ccc(O)cc2)coc2cccc(OCC3CCCCC3)c12	27.3 µM	57	
COc1ccc(CNCc2coc3cccc(OCC4CCCCC4)c3c2=O)cc1	> 30 µM	43	
O=c1c(-c2ccc(O[C@@H]3O[C@H](CO)[C@@H](O)[C@H](O)[C@H]3O)cc2)coc2cc(O)cc(O)c12 [SOPHORICOSIDE]	1.4 µM and 10.6 µM		79.1
CC(C)(CO)NCc1coc2cccc(OCC3CCCCC3)c2c1=O	26.4 µM	63	
CC(C)(C)C(CO)NCc1coc2cccc(OCC3CCCCC3)c2c1=O (centres undefined)	26.2 µM	65	
CCCC(CO)NCc1coc2cccc(OCC3CCCCC3)c2c1=O (centres undefined)	> 50 µM	13	
O=c1c(CNC(CO)c2ccccc2)coc2cccc(OCC3CCCCC3)c12 (centres undefined)	18.5 µM	88	
